# Source: PubChem (several laboratories)
# LMPTP block = blocks human LMPTP phosphatase; P24666; recombinant LMPTP-A, OMFP fluorogenic substrate, fluorescence intensity; inhibition, % at 20 µM; 360,000 tested, 0.22% active; AID 651560;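 active = compounds that cut the enzyme signal by at least half of the control window in the single-dose screen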;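 also: plate controls were DMSO wells with enzyme plus substrate for no effect and substrate without enzyme for full effect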
# Target sequence (P24666 whole entry, looked up): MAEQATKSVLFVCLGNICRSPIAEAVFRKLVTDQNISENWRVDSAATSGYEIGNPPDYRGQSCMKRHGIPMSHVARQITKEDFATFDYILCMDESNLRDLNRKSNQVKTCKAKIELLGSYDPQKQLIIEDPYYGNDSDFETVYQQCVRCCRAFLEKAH
#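 Test system – LMPTP-A phosphatase enzyme · Quantity – 0.625 nM LMPTP-A final · Reagent – OMFP substrate, 400 µM final · Dosing – one test concentration per compound, 20 µM, with 3% DMSO overall · Timing – 50 min enzyme reaction at room temperature, protected from light · Detection – fluorescence intensity · Controls – substrate-only low control, DMSO enzyme-plus-substrate high control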
# STEP block = inhibitors of human striatal-enriched phosphatase STEP; P54829; recombinant STEP, OMFP fluorogenic substrate, fluorescence; inhibition, % at 20 µM; 360,000 tested, 0.25% active;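 active = inhibition at 20 µM, scaled per plate between control wells, above about 37%, limit read from the data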;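 also: 0% = DMSO with enzyme and substrate and 100% = substrate only without enzyme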
#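 Assay system: isolated STEP enzyme / Timing: 20 min at room temperature, dark / Doses: 20 µM, 1% DMSO / Technique: fluorescence intensity, excitation 480 nm, emission 540 nm / Reagent: fluorogenic phosphatase substrate OMFP at 25 µM final / Measure: percent inhibition scaled to no-enzyme and uninhibited-enzyme controls, plate-pattern corrected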
# SUMO1 PPI mod = modulators of human SUMO1-mediated protein-protein interactions; 360,000 tested, 0.33% active; inhibition, % at 20 µM; AID 602429; SUMO1 binding to a labelled peptide, TR-FRET, 1 h; P63165; in the data active = inhibition above about 37%
# Target sequence (P63165 whole entry, looked up): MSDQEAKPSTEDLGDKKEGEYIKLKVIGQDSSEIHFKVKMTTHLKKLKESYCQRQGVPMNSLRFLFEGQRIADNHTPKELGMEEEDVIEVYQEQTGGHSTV
# Scp1 inh = inhibitors of human Scp-1 phosphatase; Recombinant Scp1, phosphopeptide, malachite green phosphate absorbance; 340,000 tested, 0.88% active; inhibition, % at 20 µM; AID 493091; Q9GZU7;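 active = inhibition above about 50% at 20 µM, limit read from the data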;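 also: plate controls were DMSO wells with enzyme for no effect and wells lacking enzyme for full effect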
# Target sequence (Q9GZU7 76-261 limits assumed): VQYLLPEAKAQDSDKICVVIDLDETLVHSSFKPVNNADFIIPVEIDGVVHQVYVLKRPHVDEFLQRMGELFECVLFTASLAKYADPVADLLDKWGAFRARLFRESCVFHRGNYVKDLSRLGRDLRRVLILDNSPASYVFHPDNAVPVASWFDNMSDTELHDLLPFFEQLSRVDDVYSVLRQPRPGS
#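 Test system – truncated SCP-1 phosphatase (76-261aa) · Reagent – Phosphorylated 17-residue peptide substrate · Incubation – 45 min room-temperature reaction, 5 min colour, 30 min stabiliser · Detection – colorimetric phosphate reagent with accelerator and stabiliser, absorbance at 630 nm · Measure – % inhibition at 20 µM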
# CFTR F508del cor = CFTR F508del correction in bronchial cells; AID 720511; 350,000 tested, 0.36% active; activity (quench increase), % at 7.58 µM; CFBE cells, YFP halide quenching; stimulated with forskolin plus potentiator P3; % fluorescence drop versus neutral controls;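 active = mean added fluorescence quench of at least 8% versus neutral control, with both replicates also reaching 8%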;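 also: cells transiently co-express mutant CFTR-F508del with the halide-sensitive YFP; corrector assay measuring rescue of mutant channel to the surface after 24 h compound exposure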
# DNMT1 inh = inhibitors of human DNMT1; P26358; DNMT1 molecular beacon, Hinp1I cleavage, fluorescence; inhibition (reported as % activation of signal), % at 10 µM; 360,000 tested, 0.83% active; in the data active = inhibition above about 50%
# Numbers without * were called inactive; . = not tested or not shown. Compounds with a hit are over-represented: about 1.6% of the library has one in this group of screens.
SMILES,LMPTP block,STEP block,SUMO1 PPI mod,Scp1 inh,CFTR F508del cor,DNMT1 inh
COc1ccc2nc(NC(=O)c3cc(C)oc3C)sc2c1,0.5,0.2,1.4,-3.1,.,-6.5
CCOc1cccc(CNc2ccc(O)cc2)c1OCc1ccc(Cl)cc1Cl,17.1,9.8,68.2*,-4.6,.,-28.2
COC(=O)c1ccc2c(c1)C(=O)/C(=C/c1ccc(O)cc1)O2,7.1,-0.6,47.1*,18.1,.,-4.9
Oc1ccccc1/C=N/[n+]1ccccc1,-1.7,-1.1,-3.9,103.2*,-1.8,-1.8
CC(C)c1ccc(CN2CCN(S(=O)(=O)c3ccc(Cl)s3)CC2)cc1,2.8,3.0,3.2,-0.1,29.9*,-3.2
O=C(NNC(=O)c1ccccc1F)c1ccc2nc[nH]c2c1,0.6,-2.6,4.1,11.2,-1.6,1.3
COc1ccccc1N1CCN(C(=O)c2cn(Cc3ccccc3)nc2-c2cccnc2)CC1,-0.4,-0.8,2.3,-4.3,2.5,1.6
COc1ccc(NC(=O)Nc2ccc3c(c2)C(=O)N([C@@H](C)CO)C[C@@H](C)[C@@H](CN(C)S(=O)(=O)c2ccc(OC)cc2)O3)cc1,.,.,.,.,-1.9,.
CC(Nc1nc(-c2ccccc2)nc2ccccc12)c1ccccc1 (stereo unspecified),52.0*,-2.9,2.9,0.3,-0.3,-14.7
Nc1ccc(Cc2ccc(N)c(O)c2)cc1O,49.6*,0.4,-4.6,-9.3,-0.8,-26.6
CCn1cc(C(=O)O)c(=O)c2cnc(N3CCN(C(=S)NC(=O)c4ccccc4)CC3)nc21,55.6*,1.6,12.2,-7.9,1.9,-5.2
COc1ccc2c(c1)c(=O)oc1cc(OCC(=O)N3CCC(C)CC3)ccc12,13.2,0.4,6.9,77.1*,.,62.9*
COc1cccc(-c2nnc3sc(-c4ccccc4)nn23)c1,-0.3,0.6,-17.8,-10.7,.,-2.7
C[C@H](CO)N1C[C@H](C)[C@H](CN(C)C(=O)c2ccccc2)Oc2cc(C#CC3(O)CCCC3)ccc2S1(=O)=O,.,.,.,.,-3.6,.
CN(C)C(=O)[C@@H]1[C@@H](CO)[C@@H]2Cn3c(cccc3=O)[C@@H]2N1CC1CCCCC1,.,.,.,.,-0.6,.
COc1cc(OC)c2c(O)c3c(c(-c4c5c(c(O)c6c(OC)cc(OC)cc46)CO[C@@H](C)[C@H]5O)c2c1)[C@H](O)[C@H](C)OC3,51.4*,-2.0,12.7,55.5*,.,100.3*
Cc1noc(C)c1S(=O)(=O)Nc1ccc2c(c1)C(=O)N([C@@H](C)CO)C[C@@H](C)[C@H](CN(C)C(=O)C1CCCCC1)OCCCC[C@@H](C)O2,.,.,.,.,-0.5,.
CCOc1cccc(CNc2ccc(O)cc2)c1OCc1ccccc1Cl,21.9,-6.4,44.4*,-7.9,.,-46.2
Nc1c(C(=O)NCc2ccc(F)cc2)c2nc3ccccc3nc2n1CCCN1CCOCC1,-5.7,3.4,0.1,-14.3,.,-32.4
O=C(CN(Cc1ccco1)Cc1ccco1)Nc1cc(S(=O)(=O)N2CCCCC2)ccc1Cl,4.4,3.1,1.4,-1.1,9.4*,-29.5
COc1cccc(NC(=S)NC(=O)/C=C/c2ccco2)c1,11.8,0.1,16.4,-5.2,3.5,31.9
CC1=NN(c2ccccc2)C(=O)C1C=Nc1ccccc1O (stereo unspecified),2.9,3.1,-16.0,-15.5,1.0,-0.3
COc1ccc(NC(=O)Nc2ccc3c(c2)C(=O)N([C@H](C)CO)C[C@H](C)[C@@H](CN(C)C(=O)Nc2ccc(C(F)(F)F)cc2)O3)cc1,2.0,-0.2,17.3,-1.9,0.2,-11.5
CN(Cc1ccccc1)S(=O)(=O)c1ccc(NC(=S)NC(=O)C2CCCC2)cc1,1.6,1.2,0.3,-11.0,13.9*,-1.5
C[C@H](CO)N1C[C@H](C)[C@H](CN(C)C(=O)c2ccc(F)cc2)Oc2ncc(-c3ccc(F)cc3)cc2C1=O,.,.,.,.,1.2,.
C[C@@H]1CN([C@@H](C)CO)C(=O)c2cccc(NC(=O)Nc3ccc4c(c3)OCO4)c2O[C@H]1CN(C)S(=O)(=O)c1ccccc1,.,.,.,.,9.0*,.
CCC(C)[C@H]1CNC(=O)C(=O)N1CC1CCCCC1 (stereo partly specified),6.1,.,46.6*,.,-6.2,.
CCOC(=O)c1cccc(NC(=S)N2CCN(c3ncc4c(=O)c(C(=O)O)cn(CC)c4n3)CC2)c1,69.9*,6.5,3.2,-7.2,0.5,0.8
